Experimental findings from ChEMBL document CHEMBL5344453, “Selective Recognition of c-KIT 1 G-Quadruplex by Structural Tuning of Heteroaromatic Scaffolds and Side Chains” (ACS Med Chem Lett, 2024) are described below.

In experiment [1] the test system is Quadruplex DNA. Nature of the experiment: Stabilization of G-quadruplex BCL2 5-FAM-AGGGGCGGGCGCGGGAGGAAGGGGGCGGGAGCGGGGCTG-TAMRA-3 (unknown origin) assessed as change in melting temperature at 1 uM incubated for 1 hr in dark condition by FRET-based melting assay. Type of experiment: nucleic-acid assay. The essentials:
(§1)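 FRET melting of dual-fluorophore-tagged oligonucleotides (200 nM) in 60 mM potassium cacodylate buffer, pH 7.4, with ligand at 1 μM; ΔTm taken against the ligand-free oligonucleotide Tm as control.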

In experiment [2] the test system is Quadruplex DNA. Nature of the experiment: Stabilization of calf thymus […] ds DNA 5-FAM-CAATCGGATCGAATTCGATCCGATTG-TAMRA-3 assessed as change in melting temperature at 1 uM incubated for 1 hr in dark condition by FRET-based melting assay. The conditions noted are these: Bos taurus. Type of experiment: nucleic-acid assay. An outline of the steps: as §1

Experiment [3] relates to Quadruplex DNA. Description: Stabilization of G-quadruplex c-KIT2 5-FAM-GGGCGGGCGCGAGGGAGGGG-TAMRA-3 (unknown origin) assessed as change in melting temperature at 1 uM incubated for 1 hr in dark condition by FRET-based melting assay. Type of experiment: nucleic-acid assay. An outline of the steps:
as §1

The test system of experiment [4] is Quadruplex DNA. Description: Stabilization of G-quadruplex c-MYC 5-FAM-TGGGGAGGGTGGGGAGGGTGGGGAAGG-TAMRA- 3 (unknown origin) assessed as change in melting temperature at 1 uM incubated for 1 hr in dark condition by FRET-based melting assay. Type of experiment: nucleic-acid assay. The essentials: as §1
In experiment [5] the test system is Quadruplex DNA. Nature of the experiment: Stabilization of G-quadruplex VEGF 5-FAM-CGGGGCGGGCCGGGGGCGGGGT-TAMRA-3 (unknown origin) assessed as change in melting temperature at 1 uM incubated for 1 hr in dark condition by FRET-based melting assay. Type of experiment: nucleic-acid assay. The essentials:
as §1

The test system of experiment [6] is Quadruplex DNA. Nature of the experiment: Stabilization of G-quadruplex c-KIT1 5-FAM-GGGAGGGCGCTGGGAGGAGGG-TAMRA-3 (unknown origin) assessed as change in melting temperature at 1 uM incubated for 1 hr in dark condition by FRET-based melting assay. Type of experiment: nucleic-acid assay. An outline of the steps:
as §1

For experiment [7], the system named is Quadruplex DNA. Description: Stabilization of G-quadruplex h-TELO 5-FAM-TTGGGTTAGGGTTAGGGTTAGGGA-TAMRA-3 (unknown origin) assessed as change in melting temperature at 1 uM incubated for 1 hr in dark condition by FRET-based melting assay. Type of experiment: nucleic-acid assay. An outline of the steps: as §1
Experiment [8] in a line: Reduction of c-MYC oncogene expression in human K562 cells transfected with c-MYC plasmid construct assessed as reduction in luciferase expression at 2 uM measured after 36 hrs by luciferase reporter assay. Type of experiment: functional. The essentials: (§2)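 K562 cells transfected with luciferase-expressing plasmids carrying the promoter G-quadruplex sequence of c-KIT, c-MYC or BCL-2, then ligand-treated. Relative luciferase expression measured.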
(Reporter assays use an easily measured gene product as a stand-in for the process of interest.)

A short description of experiment [9]: Reduction of c-MYC oncogene expression in human K562 cells transfected with c-MYC plasmid construct assessed as reduction in luciferase expression at 4 uM measured after 36 hrs by luciferase reporter assay. The class given is functional. The essentials: as §2
Experiment [10] concerns K562. Description: Attenuation of proto-oncogene expression in human c-KIT-positive K562 cells assessed as reduction in c-MYC oncogene expression at 2 uM measured after 24 hrs by qRT-PCR analysis relative to control. The class given is functional. An outline of the steps: (§3)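 K562 leukemia cells treated for 24 h. c-KIT, c-MYC and BCL-2 mRNA measured by qRT-PCR, with each gene normalized to 18s housekeeping gene expression. Reduction expressed relative to untreated cells.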

Experiment [11] concerns K562. Nature of the experiment: Attenuation of proto-oncogene expression in human c-KIT-positive K562 cells assessed as reduction in c-KIT oncogene expression at 4 uM measured after 24 hrs by qRT-PCR analysis relative to control. The class given is functional. The essentials:
as §3
On the technique in general: In qPCR the cycle at which signal appears reflects the starting amount.

Experiment [12] relates to K562. Description: Attenuation of proto-oncogene expression in human c-KIT-positive K562 cells assessed as reduction in c-KIT oncogene expression at 2 uM measured after 24 hrs by qRT-PCR analysis relative to control. Type of experiment: functional. The essentials:
as §3

Experiment [13] in a line: Reduction of c-KIT oncogene expression in human K562 cells transfected with c-KIT plasmid construct assessed as reduction in luciferase expression at 2 uM measured after 36 hrs by luciferase reporter assay. Type of experiment: functional. The essentials: as §2
A short description of experiment [14]: Reduction of c-KIT oncogene expression in human K562 cells transfected with c-KIT plasmid construct assessed as reduction in luciferase expression at 4 uM measured after 36 hrs by luciferase reporter assay. The class given is functional. The essentials:
as §2

A short description of experiment [15]: Reduction of BCL-2 oncogene expression in human K562 cells transfected with BCL-2 plasmid construct assessed as reduction in luciferase expression at 2 uM measured after 36 hrs by luciferase reporter assay. Type of experiment: functional. An outline of the steps:
as §2

Experiment [16] relates to K562. Nature of the experiment: Induction of DNA damage in human K562 cells assessed as cells exhibiting DNA damage at 5.5 uM incubated for 24 hrs by DNA damage assay (reference value: 10.8%). The class given is functional.
Experiment [17] in a line: Reduction of c-KIT protein expression in human K562 cells at 2 uM measured after 24 hrs by Western blotting analysis relative to control. Type of experiment: functional. An outline of the steps: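 Lysates of treated K562 cells probed by Western blot for c-KIT protein, with GAPDH as housekeeping reference.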
Background: In western blotting, separated proteins are transferred to a membrane and probed.

Experiment [18] deals with K562. Description: Attenuation of proto-oncogene expression in human c-KIT-positive K562 cells assessed as reduction in BCL-2oncogene expression at 2 uM measured after 24 hrs by qRT-PCR analysis relative to control. Type of experiment: functional. An outline of the steps: as §3
The test system of experiment [19] is K562. Description: Attenuation of proto-oncogene expression in human c-KIT-positive K562 cells assessed as reduction in BCL-2oncogene expression at 4 uM measured after 24 hrs by qRT-PCR analysis relative to control. Type of experiment: functional. An outline of the steps:
as §3

A short description of experiment [20]: Reduction of BCL-2 oncogene expression in human K562 cells transfected with BCL-2 plasmid construct assessed as reduction in luciferase expression at 4 uM measured after 36 hrs by luciferase reporter assay. The class given is functional. The essentials:
as §2

Experiment [21] deals with K562. Description: Induction of DNA damage in human K562 cells assessed as cells exhibiting DNA damage at 11 uM incubated for 24 hrs by DNA damage assay (reference value: 10.8%). The class given is functional.

A word on the ΔTm: it is the change in melting temperature against a reference sample. Usually inhibition stands for the percentage by which the read-out fell short of the control.

Molecules are shown by their SMILES.

On to `Nc1nc(CC(=O)Nc2nc(CC(=O)NCCCn3cc(-c4ccc5oc6ccccc6c5c4)nn3)cs2)cs1`, for which the ΔTm in experiment [1], in [2], in [3], in experiment [4], in experiment [5] and in experiment [6] was less than 6 °C in each case. For the same compound, the ΔTm in [7] was less than 6 °C.
As to `Nc1ccc(-n2cc(-c3ccc4oc5ccccc5c4c3)nn2)cc1`, the ΔTm in experiment [1], in experiment [2], in experiment [3], in experiment [4], in [5] and in experiment [6] was less than 6 °C throughout. Moreover, the ΔTm in experiment [7] was less than 6 °C.
Consider `NCCn1cc(-c2ccc3oc4ccccc4c3c2)nn1`, for which the ΔTm in experiment [1], in experiment [2], in experiment [3], in experiment [4], in experiment [5] and in [6] was less than 6 °C in each case. The ΔTm in [7] is less than 6 °C.
For the compound `CN(C)CCCn1cc(-c2ccc3[nH]c4ccccc4c3c2)nn1`, the ΔTm in [1], in experiment [2], in [3], in [4], in experiment [5] and in experiment [6] was less than 5.5 °C throughout. Besides, in experiment [7], the ΔTm was less than 5.5 °C.
In the case of `NCCCCC(N)C(=O)Nc1ccc(-n2cc(-c3ccc4oc5ccccc5c4c3)nn2)cc1` (stereo not drawn), the ΔTm in experiment [1], in experiment [2], in experiment [3], in [4], in experiment [5] and in [6] was less than 6 °C each time. Moreover, the ΔTm in [7] is less than 6 °C.
In the case of `NCCCCC(N)C(=O)Nc1ccc(-n2cc(-c3ccc4[nH]c5ccccc5c4c3)nn2)cc1` (stereo not drawn), the ΔTm in [1], in [2], in [3], in experiment [4], in experiment [5] and in [6] was less than 5.5 °C throughout. Moreover, in experiment [7], the ΔTm is less than 5.5 °C.
`Nc1nc(CC(=O)Nc2nc(CC(=O)NCCCn3cc(-c4ccc5[nH]c6ccccc6c5c4)nn3)cs2)cs1`: the ΔTm in experiment [1], in experiment [2], in experiment [3], in experiment [4], in experiment [5] and in experiment [6] was less than 5.5 °C each time. For the same compound, the ΔTm in [7] was less than 5.5 °C.
In the case of `CN(C)CCCn1cc(-c2ccc3oc4ccccc4c3c2)nn1`, the ΔTm in experiment [1], in experiment [2], in [3], in [4], in experiment [5] and in experiment [6] was less than 6 °C each time. In experiment [7], the ΔTm was less than 6 °C.
As for `NCCn1cc(-c2ccc3[nH]c4ccccc4c3c2)nn1`, the ΔTm in [1], in experiment [2], in experiment [3], in experiment [4], in experiment [5] and in experiment [6] was less than 5.5 °C throughout. In experiment [7], the ΔTm was less than 5.5 °C.
For the compound `O=C(Nc1ccc(-n2cc(-c3ccc4oc5ccccc5c4c3)nn2)cc1)C1CCCN1` (stereo not drawn), the ΔTm in experiment [1], in experiment [2], in experiment [3], in experiment [4], in [5] and in experiment [6] was less than 6 °C each time. The ΔTm in experiment [7] was less than 6 °C.
Regarding `O=C(Nc1ccc(-n2cc(-c3ccc4[nH]c5ccccc5c4c3)nn2)cc1)C1CCCN1` (stereo not drawn), the ΔTm in experiment [1], in experiment [2], in experiment [3], in experiment [4], in experiment [5] and in experiment [6] was less than 5.5 °C throughout. For the same compound, the ΔTm in experiment [7] was less than 5.5 °C.
As for `Nc1ccc(-n2cc(-c3ccc4[nH]c5ccccc5c4c3)nn2)cc1`, the ΔTm in [1], in [2], in experiment [3], in experiment [4], in experiment [5] and in experiment [6] was less than 5.5 °C each time. The ΔTm in experiment [7] is less than 5.5 °C.
For the compound `C[n+]1ccc(-c2c3nc(c(-c4cc[n+](C)cc4)c4ccc([nH]4)c(-c4cc[n+](C)cc4)c4nc(c(-c5cc[n+](C)cc5)c5ccc2[nH]5)C=C4)C=C3)cc1.[Cl-].[Cl-].[Cl-].[Cl-]` [TMPYP4 CHLORIDE], the inhibition at 2 µM in experiment [8] came out at 24.4%; in experiment [10], 11%; in [12] it was 30%; in experiment [13], 20.1%; in [15], 20.7%; in experiment [17], 10%. The inhibition at 2 µM in experiment [18] was found to be 37%. For the same compound, the inhibition at 4 µM in experiment [9] is 45.3%; in [11], 48%; in experiment [14], 34.1%; in [19], 45%; in [20], 39.7%. Besides, the Activity turned out to be 27.6% in experiment [16] and 30.3% in experiment [21].
